# Rows were chosen to be rich in hits. Some 0.79% of all compounds tested hit in one or more screens of this group.
# hIAP activ: human IAP activators, primary screen, biochemical, luminescence, uHTS | AID 2524, 2010 | activation factor at 10 µM | 330,000 tested, 0.16% active | purified human IAP, CDP-Star luminescence, 30 min; hits give high values; 1 = vehicle-only enzyme, 0 = enzyme-free background;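 active means activation factor of the enzyme at least 2-fold when tested at 20 µM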
# Target sequence (P09923 whole entry, looked up): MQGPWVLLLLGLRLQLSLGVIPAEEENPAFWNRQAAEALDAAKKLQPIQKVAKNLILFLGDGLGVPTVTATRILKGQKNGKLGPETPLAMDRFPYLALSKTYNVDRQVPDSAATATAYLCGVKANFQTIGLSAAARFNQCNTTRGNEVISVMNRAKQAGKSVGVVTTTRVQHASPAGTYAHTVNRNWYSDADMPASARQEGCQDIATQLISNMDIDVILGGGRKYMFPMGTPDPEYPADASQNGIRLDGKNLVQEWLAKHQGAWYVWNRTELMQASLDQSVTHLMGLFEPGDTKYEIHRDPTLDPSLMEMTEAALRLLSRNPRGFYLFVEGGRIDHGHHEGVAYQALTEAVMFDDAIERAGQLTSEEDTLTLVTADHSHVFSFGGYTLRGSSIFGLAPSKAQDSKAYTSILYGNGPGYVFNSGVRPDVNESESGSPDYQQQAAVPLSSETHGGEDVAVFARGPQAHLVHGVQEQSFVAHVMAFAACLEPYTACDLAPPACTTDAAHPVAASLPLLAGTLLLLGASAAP
# mIAP act: activators of mouse IAP, primary screen, biochemical, luminescence, uHTS; 330,000 tested, 0.24% active; intestinal alkaline phosphatase [Mus musculus]; muIAP, CDP-Star luminescence, 30 min; hits give high values; 1 = vehicle-only enzyme signal, 0 = enzyme-free wells; AID 2805, 2010; activation factor at 10 µM;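 active means activation factor of at least 2 at 20 µM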
#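 Assay system: mouse IAP enzyme / Compound: DMSO-dissolved test compounds / Timing: 30 min, room temperature / Measured by: luminescence from enzymatic CDP-Star hydrolysis / Control set: DMSO-only wells, enzyme-free buffer wells as negative control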
# bIAP act: bovine intestinal alkaline phosphatase activators, primary screen, biochemical, bovine IAP, CDP-star luminescence; alkaline phosphatase, intestinal [Bos taurus]; purified bovine IAP, 30 min; hits give high values; fold of DMSO-control signal, blank-subtracted; activation factor at 20 µM; 200,000 tested, 0.17% active; AID 1016, 2008;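 active means activation factor of 2 or more at 20 µM, a signal rise over negative controls twice the positive control's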
# hIAP inh: human IAP inhibitors, primary screen, biochemical, luminescence, uHTS | 330,000 tested, 0.12% active | AID 2544, 2010 | Intestinal-type alkaline phosphatase (Homo sapiens), P09923 | inhibition, % at 10 µM | purified IAP, CDP-Star luminescence, 30 min;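 active means inhibition reaching a set limit with compound at 10 µM in the primary screen, cut at about 35% in these data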;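 further: plate controls were DMSO wells with enzyme for no effect and no-enzyme buffer wells for full effect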
# bIAP inh: bovine intestinal alkaline phosphatase inhibitors, primary screen, selectivity assay for TNAP inhibitor project, biochemical, bovine IAP, CDP-star luminescence; AID 1019, 2008; inhibition, % at 20 µM; purified bovine IAP, 30 min; 190,000 tested, under 10 active; alkaline phosphatase, intestinal [Bos taurus];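 active means over 50% inhibition of intestinal alkaline phosphatase at 20 µM in the single-dose screen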
#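 Assay system – bovine IAP enzyme · Quantity – bovine IAP at 1/65,000,000 final dilution · Detection – CDP-star luminescence signal · Times – 30 min reaction at room temperature · Also added – CDP-star substrate at 30 µM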
# mIAP inh: inhibitors of mouse IAP, primary screen, biochemical, luminescence, uHTS; intestinal alkaline phosphatase [Mus musculus]; purified mouse IAP, CDP-Star luminescence, 30 min; inhibition, % at 10 µM; 330,000 tested, 0.2% active;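 active means inhibition of at least 40% at 10 µM in the primary screen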;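 further: plate controls were DMSO with enzyme for no effect and no enzyme wells for full effect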
# hIAP act conf: human IAP activators, confirmation, biochemical, luminescence, single concentration, uHTS hits | shares compounds with hIAP activ | purified IAP, CDP-Star luminescence, 30 min; hits give low values | activation (%Activity, negative = activation), % at 8.3 µM | 880 tested, 10% active | AID 434926, 2010;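 active means at least twofold enzyme activation in any of six single-dose repeats, which the averaged readout prints as negative percent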
# * = called active by the depositor; x = not tested or not shown; + = active, no number.
SMILES,hIAP activ,mIAP act,bIAP act,hIAP inh,bIAP inh,mIAP inh,hIAP act conf
O=C(COc1ccccc1[N+](=O)[O-])Nc1ccc2c(c1)CCC2,0.96,0.83,x,4,x,17,x
Cc1ccc(C2c3c(-c4ccccc4O)n[nH]c3C(=O)N2Cc2ccncc2)cc1 (configuration not stated),2.3*,1.1,0.9,-131,14,-12,-23
Cc1ccc(NC(=S)NC(NC(=O)c2ccccc2)C(Cl)(Cl)Cl)c(C)c1 (configuration not stated),1.1,1.8,1.2,-6,-18,-84,x
COc1cc(/C=N\NS(=O)(=O)c2ccccc2)cc(OC)c1OC,0.63,1.1,x,37*,x,-6,31
S=c1[nH]nc(-c2ccccc2Cl)n1Cc1ccccc1,1.1,0.94,0.9,-7,8,6,x
O=c1cc(-c2ccccc2)[nH]n1-c1nc2ccccc2[nH]1,2*,0.91,1.6,-102,-64,9,-58*
CNC(=S)NNC(=O)c1cccn(Cc2cccc(Cl)c2)c1=O,2*,0.82,1.3,-101,-35,18,6
COc1ccc(C(=O)NC(=S)Nc2nc(-c3ccc(OC)c(Br)c3)cs2)cc1Br,0.62,0.84,x,38*,x,16,1
COc1cc(OC)cc(C(=O)NC2CCN(Cc3nnnn3Cc3ccc(F)cc3)CC2)c1,1.1,1,1,-10,5,0,x
COc1ccccc1/C=C/C=N/n1c(-c2n[nH]c3c2CCC3)n[nH]c1=S,2*,1,x,-104,x,-1,27
CSc1ccc(C(=O)C2CCCN(C(=O)c3ccc4c(c3)no[n+]4[O-])C2)cc1 (configuration not stated),0.85,0.86,x,15,x,14,x
O=C(NNc1nc(=O)c2cccnc2s1)c1ccccc1O,2.9*,0.81,0.9,-186,8,19,14
NC(=O)[C@@H]1CCCN1C(=O)c1ccc2nc(Cc3ccccc3F)oc2c1,0.97,0.96,x,2,x,4,x
O=C(CNc1cccc2ccccc12)N/N=C/c1ccc(C(=O)O)cc1,0.9,0.8,0.9,10,13,20,x
COc1ccc(C(=O)Nc2sc(C)c(C)c2CN2CC(C)OC(C)C2)cc1 (configuration not stated),1.1,1,0.9,-9,6,-5,x
O=C(CCCN1C(=O)NC2(CCCC2)C1=O)Nc1cccc(S(=O)(=O)N2CCOCC2)c1,0.97,1.1,x,3,x,-11,x
CCc1c(C(=O)NNC(=S)NCCc2ccccc2)csc1C,2.1*,0.95,1,-113,-1,5,-26
CCN1CCc2nc(N)oc2CC1,0.94,1,x,6,x,-2,x
CCOC(=O)c1cccnc1SCC(=O)N(C)c1ccccc1,0.61,0.99,1,39*,1,1,-64
Cc1ccc(NC(=S)NCCSc2ccc(Cl)cc2)cc1,2.3*,2.3*,1.1,-133,-8,-127,-9
C=CCN1C(=O)CSC1=Nc1ccc(NC(C)=O)cc1,1.2,0.99,x,-16,x,1,x
COc1ccc(CC(=O)Nc2nnc(CC(C)C)s2)cc1S(=O)(=O)N1CCOCC1,0.84,0.95,x,16,x,4,x
CCSc1nc2c(c(=O)[nH]c(=O)n2C)n1C/C=C(/C)Cl,0.95,0.94,0.9,5,10,6,x
COc1ccccc1CNC(=O)c1cc(-c2ccccc2)nn1Cc1cc(C)no1,0.98,1.6,x,2,x,-57,x
CCn1cc(CNCc2cn(-c3ccccc3C)nc2-c2ccc(OC)c(F)c2)cn1,0.95,0.96,1,5,0,4,x
SMILES,hIAP activ,mIAP act,bIAP act,hIAP inh,bIAP inh,mIAP inh,hIAP act conf
Cc1ccc(NC(=O)NNC(=O)c2cc3ccccc3cc2O)cc1,2.1*,0.96,x,-112,x,4,-70*
CC(C)CC(=O)NC(=S)Nc1ccccc1C(=O)Nc1ccccc1,2.7*,0.68,1.1,-170,-10,32,21
CC(=O)Nc1cccc(-c2csc(Nc3ccccn3)n2)c1,2.2*,1,1,-118,3,-4,-94*
c1ccc(-c2csc(NC3CCCCC3)n2)cc1,0.8,0.96,x,20,x,4,x
CC(C)CC(=O)Nc1ccc(C(=O)NNC(=S)NC(=O)C2CCCCC2)cc1,2.6*,1.2,0.9,-162,10,-18,-5
O=C(NNC(=S)NC1CCCCC1)c1ccccc1Br,2*,1,x,-101,x,-3,-43*
O=C(O)CNC(=O)c1ccccc1F,0.94,0.95,0.9,6,6,5,x
O=C(CN1C(=O)NC2(CCCCCC2)C1=O)NCc1ccc(Cl)cc1,1,1,x,0,x,-2,x
Cn1cc(/C=C(\NC(=O)c2ccccc2Cl)C(=O)NCCN2CCOCC2)c2ccccc21,0.62,0.93,x,38*,x,7,14
COC(=O)CN1C(=O)C(O)(CC(=O)c2ccc(C)cc2)c2ccccc21 (configuration not stated),0.63,0.98,0.9,37*,14,2,46
CCCCOc1ccc(NC(=O)C(=O)NCCCn2ccnc2)cc1,1.1,0.89,1.3,-12,-25,11,x
Cn1c(CN2CCCCC2)nc2cc(NC(=O)c3ccccc3)ccc21,0.89,1,1,11,-4,-1,x
O=C(Nc1ncn[nH]1)c1ccc(Cl)c(S(=O)(=O)N2CCCCCC2)c1,2.4*,0.93,1.4,-137,-36,7,-14
CCCc1cc(=O)n2nc(N3CCC(C(=O)NCc4ccco4)CC3)sc2n1,0.79,1,x,21,x,-2,x
COc1ccc(NC(=O)NC(C)c2ccc3c(c2)OCO3)cc1OC (configuration not stated),1,1.1,x,0,x,-10,x
Cc1cccc(C(=O)NNC(=O)CCCCC(=O)NNC(=O)c2cccc(C)c2)c1,2.4*,1.1,x,-144,x,-7,-4
CC(NC(=O)NC1CCCCC1)C(c1cccs1)N1CCOCC1 (configuration not stated),0.87,1.1,0.9,13,12,-6,x
O=C(CN1C(=O)c2ccc([N+](=O)[O-])cc2C1=O)NC1CCCCCC1,1,0.88,x,-3,x,12,x
CCN(c1ccccc1)S(=O)(=O)c1ccc(C(=O)Nc2cc(C)ccn2)cc1,1.1,0.97,x,-12,x,3,x
CCn1c(=O)c(C(=O)NCc2ccc(F)cc2)c(O)c2ccccc21,0.91,0.91,x,10,x,9,x
Cc1cc(Cl)cc(C)c1OCCCCn1ccnc1,0.95,1,1.1,5,-9,-3,x
O=C(N/N=C/c1ccc2cccnc2c1)c1nc2ccccc2c(=O)[nH]1,2.7*,0.91,x,-167,x,9,-193*

# Bioassay records from PubChem.
